Test results taken from ChEMBL document CHEMBL4373633, “New methods to assess 6-thiopurine toxicity and expanding its therapeutic application to pancreatic cancer via small molecule potentiators” (Medchemcomm, 2019).
The source made the active and inactive calls. The rule behind the calls is not given here.

Tests used:
[1] = molecular target: T1, UDP-glucose 6-dehydrogenase (Streptococcus pyogenes, UniProt P0C0F4); experiment: Inhibition of Streptococcus pyogenes UDPGDH expressed in Escherichia coli assessed as inhibitior constant by mesuring UDPGA production after 20 to 120 secs by HPLC analysis
Outline: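 UDPGA formed by UDPGDH was quantified by reverse-phase C18 HPLC at 262 nm against a UDPGA standard curve. Aqueous phase 8 mM imidazole/2.5 mM TBAHS, pH 6.5; organic phase methanol; 0.5 mL/min gradient over a 23 min run. UDPG was varied at several inhibitor levels. Slopes of the lines were plotted against inhibitor concentration, and Ki was taken as the […] x-intercept.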

[2] = molecular target: T1, UDP-glucose 6-dehydrogenase; experiment: Inhibition of Streptococcus pyogenes UDPGDH expressed in Escherichia coli assessed as inhibitior constant after 20 to 120 secs by UV-VIS spectroscopic analysis
[3] = Inhibition of UDPGDH/UGT-1A in hepatocytes (unknown origin) assessed as reduction in BDG production at 25 uM by HPLC analysis; format: ADME, cell-based; conditions: human
[4] = system: HeLa; experiment: Antiproliferative activity against human HeLa cells assessed as reduction in cell viability after 72 hrs by alamar blue assay; format: functional, cell-based
Outline: (§1)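 Cell lines from ATCC, grown in medium with FBS and antibiotics at 37 °C, 5% CO2, 95% humidity. Compound DMSO stocks diluted in medium over 31.6 nM–200 μM, tested in triplicate. Plated at 2000 cells/well (adherent) or 3500 (suspension). After 69 h of continuous exposure, Alamar Blue was added for 3 h more. Fluorescence read at ex 560/em 590 nm. IC50 from ≥3 independent experiments.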

[5] = system: A549; experiment: Antiproliferative activity against human A549 cells assessed as reduction in cell viability after 72 hrs by alamar blue assay; format: functional, cell-based; conditions: A549, 72 h; outline: as §1
[6] = system: MIA PaCa-2; experiment: Antiproliferative activity against human MIAPaCa2 cells assessed as reduction in cell viability after 72 hrs by alamar blue assay; format: functional, cell-based; conditions: MIA PaCa-2, 72 h; outline: as §1
[7] = system: U-937; experiment: Antiproliferative activity against human U937 cells assessed as reduction in cell viability after 72 hrs by alamar blue assay; format: functional, cell-based; conditions: U-937, 72 h; outline: as §1
[8] = system: MIA PaCa-2; experiment: Synergistic antiproliferative activity against human MIAPaCa2 cells assessed as cell death at 2.5 uM after 72 hrs in presence of 10 uM 6TP by alamar blue assay (reference value: 6.9%); format: functional
[9] = system: MIA PaCa-2; experiment: Synergistic antiproliferative activity against human MIAPaCa2 cells assessed as cell death at 2.5 uM after 72 hrs in presence of 25 uM 6TP by alamar blue assay (reference value: 6.4%); format: functional
[10] = system: MIA PaCa-2; experiment: Synergistic antiproliferative activity against human MIAPaCa2 cells assessed as cell death at 2.5 uM after 72 hrs in presence of 50 uM 6TP by alamar blue assay (reference value: 13.8%); format: functional
[11] = system: MIA PaCa-2; experiment: Synergistic antiproliferative activity against human MIAPaCa2 cells assessed as cell death at 2.5 uM after 72 hrs in presence of 100 uM 6TP by alamar blue assay (reference value: 30.7%); format: functional
[12] = system: MIA PaCa-2; experiment: Synergistic antiproliferative activity against human MIAPaCa2 cells assessed as cell death at 5 uM after 72 hrs in presence of 10 uM 6TP by alamar blue assay (reference value: 6.9%); format: functional
[13] = system: MIA PaCa-2; experiment: Synergistic antiproliferative activity against human MIAPaCa2 cells assessed as cell death at 5 uM after 72 hrs in presence of 25 uM 6TP by alamar blue assay (reference value: 6.4%); format: functional
[14] = system: MIA PaCa-2; experiment: Synergistic antiproliferative activity against human MIAPaCa2 cells assessed as cell death at 5 uM after 72 hrs in presence of 50 uM 6TP by alamar blue assay (reference value: 13.8%); format: functional
[15] = system: MIA PaCa-2; experiment: Synergistic antiproliferative activity against human MIAPaCa2 cells assessed as cell death at 5 uM after 72 hrs in presence of 100 uM 6TP by alamar blue assay (reference value: 30.7%); format: functional
[16] = system: U-937; experiment: Synergistic antiproliferative activity against human U937 cells at 2.5 to 5 uM after 72 hrs in presence of 6TP by alamar blue assay based Chou-Talalay method; format: functional, cell-based
[17] = system: HeLa; experiment: Synergistic antiproliferative activity against human HeLa cells at 2.5 to 5 uM after 72 hrs in presence of 6TP by alamar blue assay; format: functional, cell-based
[18] = system: A549; experiment: Synergistic antiproliferative activity against human A549 cells at 2.5 to 5 uM after 72 hrs in presence of 6TP by alamar blue assay; format: functional, cell-based
[19] = system: REH; experiment: Synergistic antiproliferative activity against human REH cells at 2.5 to 5 uM uM after 72 hrs in presence 6TP by alamar blue assay based alamar blue assay; format: functional, cell-based
[20] = Inhibition of Streptococcus pyogenes UDPGDH expressed in Escherichia coli/rat liver microsome UGT-1A assessed as reduction in BDG production at 5 uM in presence of UDPGA by HPLC analysis; format: ADME; conditions: microsomes
Outline: (§2)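 Coupled in vitro model in phosphate buffer with alamethicin. Microsomal UGT-1A 4.4 units/mL, 2 mM bilirubin, 10 mM NAD+, 5 mM UDPG, UDPGDH:UGT-1A ratio 1:2200. Reaction started by adding UDPGDH. UDPGA-rescue arm included 15 μM UDPGA. Bilirubin mono- and diglucuronide formation measured by HPLC.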

[21] = Inhibition of Streptococcus pyogenes UDPGDH expressed in Escherichia coli/rat liver microsome UGT-1A assessed as reduction in BMG production at 5 uM in presence of UDPGA by HPLC analysis; format: ADME; conditions: microsomes; outline: as §2
[22] = Inhibition of Streptococcus pyogenes UDPGDH expressed in Escherichia coli/rat liver microsome UGT-1A assessed as reduction in BMG production at 5 uM by HPLC analysis; format: ADME; conditions: microsomes; outline: as §2
[23] = Inhibition of Streptococcus pyogenes UDPGDH expressed in Escherichia coli/rat liver microsome UGT-1A assessed as reduction in BDG production at 5 uM by HPLC analysis; format: ADME; conditions: microsomes; outline: as §2
[24] = Inhibition of UDPGDH/UGT-1A in hepatocytes (unknown origin) assessed as reduction in BMG production at 5 uM in presence of UDPGA by HPLC analysis; format: ADME, cell-based; conditions: human
[25] = Inhibition of UDPGDH/UGT-1A in hepatocytes (unknown origin) assessed as reduction in BDG production at 5 uM by HPLC analysis; format: ADME, cell-based; conditions: human
[26] = system: REH; experiment: Synergistic antiproliferative activity against human REH cells assessed as cell death at 2.5 uM after 72 hrs in presence of 10 uM 6TP by alamar blue assay (reference value: 10.8%); format: functional
[27] = system: REH; experiment: Synergistic antiproliferative activity against human REH cells assessed as cell death at 2.5 uM after 72 hrs in presence of 25 uM 6TP by alamar blue assay (reference value: 12.2%); format: functional
[28] = system: REH; experiment: Synergistic antiproliferative activity against human REH cells assessed as cell death at 2.5 uM after 72 hrs in presence of 50 uM 6TP by alamar blue assay (reference value: 21.9%); format: functional
[29] = system: REH; experiment: Synergistic antiproliferative activity against human REH cells assessed as cell death at 2.5 uM after 72 hrs in presence of 100 uM 6TP by alamar blue assay (reference value: 49.5%); format: functional
[30] = system: REH; experiment: Synergistic antiproliferative activity against human REH cells assessed as cell death at 5 uM after 72 hrs in presence of 10 uM 6TP by alamar blue assay (reference value: 10.8%); format: functional
[31] = system: REH; experiment: Synergistic antiproliferative activity against human REH cells assessed as cell death at 5 uM after 72 hrs in presence of 25 uM 6TP by alamar blue assay (reference value: 12.2%); format: functional
[32] = system: REH; experiment: Synergistic antiproliferative activity against human REH cells assessed as cell death at 5 uM after 72 hrs in presence of 50 uM 6TP by alamar blue assay (reference value: 21.9%); format: functional
[33] = system: REH; experiment: Synergistic antiproliferative activity against human REH cells assessed as cell death at 5 uM after 72 hrs in presence of 100 uM 6TP by alamar blue assay (reference value: 49.5%); format: functional
[34] = Inhibition of Streptococcus pyogenes UDPGDH expressed in Escherichia coli/rat liver microsome UGT-1A assessed as reduction in BDG production at 10 uM by HPLC analysis; format: ADME; conditions: microsomes; outline: as §2
[35] = Inhibition of Streptococcus pyogenes UDPGDH expressed in Escherichia coli/rat liver microsome UGT-1A assessed as reduction in BMG production at 10 uM by HPLC analysis; format: ADME; conditions: microsomes; outline: as §2

T1 sequence (P0C0F4 whole entry): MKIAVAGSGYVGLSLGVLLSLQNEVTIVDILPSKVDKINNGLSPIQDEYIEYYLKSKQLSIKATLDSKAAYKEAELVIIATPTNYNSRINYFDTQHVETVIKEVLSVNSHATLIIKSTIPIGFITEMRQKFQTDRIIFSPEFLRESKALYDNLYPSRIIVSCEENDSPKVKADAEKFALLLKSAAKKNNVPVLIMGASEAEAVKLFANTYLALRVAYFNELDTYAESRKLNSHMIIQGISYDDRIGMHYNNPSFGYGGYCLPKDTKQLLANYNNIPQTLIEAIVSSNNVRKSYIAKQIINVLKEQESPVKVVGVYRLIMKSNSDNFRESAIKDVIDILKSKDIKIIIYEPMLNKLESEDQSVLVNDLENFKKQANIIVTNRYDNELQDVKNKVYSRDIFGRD

| Compound | Ki [1] [µM] | Ki [2] [µM] | IC50 [5] [µM] | Activity [8] [%] | Activity [9] [%] | Activity [10] [%] | Activity [11] [%] | Activity [12] [%] | Activity [13] [%] | Activity [14] [%] | Activity [15] [%] | Activity [16] | Activity [17] | Activity [18] | Activity [19] | further results |
| --- | --- | --- | --- | --- | --- | --- | --- | --- | --- | --- | --- | --- | --- | --- | --- | --- |
| COCOc1cc(OCOC)c(C(=O)/C=C/c2ccccc2)c(OCOC)c1 | – | – | > 20 | 14.2 | 15 | 16.9 | 17.6 | 18.4 | 17.3 | 17 | 19.3 | inactive | inactive | inactive | inactive | IC50 [4]: 12.2 µM; IC50 [6]: > 20 µM; IC50 [7]: 7.4 µM |
| COCOc1cc(O)c(C(=O)/C=C/c2ccccc2)c(OCOC)c1 | – | – | – | 7 | 7.2 | 9.7 | 15.2 | 8.1 | 8.2 | 13 | 19.9 | inactive | inactive | inactive | inactive | – |
| COCOc1cc(OC)c(C(=O)/C=C/c2ccccc2)c(OCOC)c1 | – | – | 7.2 | 16.5 | 18.6 | 25.1 | 49.1 | 25.4 | 30 | 40.8 | 61.2 | inactive | inactive | inactive | – | Activity [26]: 11.1%; Activity [27]: 13.5%; Activity [28]: 22.1%; Activity [29]: 51%; Activity [30]: 12.7%; Activity [31]: 19.1%; Activity [32]: 26.1%; Activity [33]: 51% |
| CNC(=O)c1cc(Oc2ccc(NC(=O)Nc3ccc(Cl)c(C(F)(F)F)c3)c(F)c2)ccn1 [REGORAFENIB] | – | – | – | – | – | – | – | – | – | – | – | – | – | – | – | inhibition (INH) [34]: Active; inhibition (INH) [35]: Active |

Now from value to molecule, other results behind:

| Ki [1] [µM] | Ki [2] [µM] | Compound | IC50 [5] [µM] | Activity [8] [%] | Activity [9] [%] | Activity [10] [%] | Activity [11] [%] | Activity [12] [%] | Activity [13] [%] | Activity [14] [%] | Activity [15] [%] | Activity [16] | Activity [17] | Activity [18] | Activity [19] | further results |
| --- | --- | --- | --- | --- | --- | --- | --- | --- | --- | --- | --- | --- | --- | --- | --- | --- |
| 111 | 288 | Sc1ncnc2nc[nH]c12 [MERCAPTOPURINE ANHYDROUS] | – | – | – | – | – | – | – | – | – | – | – | – | – | inhibition (INH) [3]: Active |
| 5 | 7 | O=c1[nH]c(=S)c2[nH]c(=O)[nH]c2[nH]1 | – | – | – | – | – | – | – | – | – | – | – | – | – | inhibition (INH) [20]: Not Active; inhibition (INH) [21]: Not Active; inhibition (INH) [22]: Active; inhibition (INH) [23]: Active; inhibition (INH) [24]: Not Active; inhibition (INH) [25]: Active |
